Measurements published in ChEMBL document CHEMBL4354865 (J Med Chem, 2020).
Calls of active or inactive are those of the source. The calls are words filed in the database; no cut-off is given here.

Key:
[1] = Cmax in BALB/c mouse at 10 mg/kg, iv by LC-MS analysis; format: ADME, organism-based; design: dose 10 mg/kg, route intravenous; conditions: in vivo
Method in brief: (§1)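 Mice received a single i.v. dose of 10 mg/kg. Serial blood samples were taken and PK parameters derived, including half-life, clearance, volume of distribution and Cmax.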

[2] = Half life in BALB/c mouse at 10 mg/kg, iv by LC-MS analysis; format: ADME, organism-based; conditions: in vivo; method in brief: as §1
[3] = Drug metabolism in CD-1 mouse liver microsomes assessed as benzimidazole oxidation at 50 uM measured after 1 hr by LC-HRMS analysis; format: ADME, Microsome
[4] = Metabolic stability in CD-1 mouse liver microsomes assessed as parent compound remaining at 50 uM measured after 1 hr in presence of NADPH generating system by UV-LC/MS analysis; format: ADME, Microsome; conditions: read-out: Stability
Method in brief: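 Mouse liver microsomes activated with NADPH. Residual parent compound was measured after 1 h incubation.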

[5] = molecular target: Tryptophan 2,3-dioxygenase (Mus musculus, UniProt P48776); assay: Inhibition of mouse TDO transfected in P815 cells assessed as reduction in L-Kyn level measured after 16 hrs by HPLC analysis; format: cell-based
Method in brief: (§2)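 P815 mastocytoma cells stably expressing mouse IDO1 (P1.IDO1) or TDO (P1.TDO) were treated with serial dilutions for 16 h. L-Kyn secreted into the culture supernatant was quantified by HPLC, and an IC50 was determined in each line.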

[6] = molecular target: Indoleamine 2,3-dioxygenase 1 (Mus musculus, UniProt P28776); assay: Inhibition of mouse IDO1 transfected in P815 cells assessed as reduction in L-Kyn level measured after 16 hrs by HPLC analysis; format: cell-based; method in brief: as §2
[7] = molecular target: T1, Indoleamine 2,3-dioxygenase 1 (Homo sapiens, UniProt P14902); assay: Inhibition of IDO1 in IFNgamma-stimulated human MCF7 cells assessed as reduction in L-Kyn level measured after 48 hrs by HPLC analysis; format: cell-based
Target sequence in this assay (P14902 whole entry): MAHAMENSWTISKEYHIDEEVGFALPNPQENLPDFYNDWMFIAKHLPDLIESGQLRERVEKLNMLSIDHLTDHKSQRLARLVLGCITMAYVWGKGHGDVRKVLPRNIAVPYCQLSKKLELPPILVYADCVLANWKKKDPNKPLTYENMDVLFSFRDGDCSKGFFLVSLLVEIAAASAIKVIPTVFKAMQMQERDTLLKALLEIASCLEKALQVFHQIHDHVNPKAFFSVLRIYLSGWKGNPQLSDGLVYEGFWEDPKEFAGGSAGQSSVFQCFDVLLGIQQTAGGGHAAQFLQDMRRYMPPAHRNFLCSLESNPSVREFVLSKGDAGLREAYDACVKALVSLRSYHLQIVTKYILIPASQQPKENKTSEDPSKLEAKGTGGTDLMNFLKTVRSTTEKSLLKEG

[8] = molecular target: T1, Indoleamine 2,3-dioxygenase 1; assay: Selectivity ratio of IC50 for IDO1 in IFNgamma-stimulated human DAN-G cells to IC50 for IDO1 in IFNgamma-stimulated human A375 cells
Target sequence in this assay (P14902 whole entry, looked up): as the sequence (P14902 whole entry) above

[9] = molecular target: T1, Indoleamine 2,3-dioxygenase 1; assay: Inhibition of IDO1 in IFNgamma-stimulated human A375 cells assessed as reduction in L-Kyn level at 1 uM measured after 48 hrs by HPLC analysis relative to control
Method in brief: (§3)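 A375 cells, unstimulated or stimulated with recombinant human IFN-γ, were left untreated or treated with 1 µM compound for 48 h. L-Kyn was measured by HPLC and cell viability was assessed.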
Target sequence in this assay (P14902 whole entry, looked up): as the sequence (P14902 whole entry) above

[10] = Volume of distribution in BALB/c mouse at 10 mg/kg, iv by LC-MS analysis; format: ADME, organism-based; conditions: in vivo; method in brief: as §1
[11] = Inhibition of CYP450 in rat liver microsomes assessed as reduction in aminopyrine N-demethylase activity preincubated for 3 mins followed by NADPH addition and measured after 15 mins by iodometric titration method; format: ADME; conditions: rat, microsomes, 0.25 h
Method in brief: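 CYP inhibition read by aminopyrine N-demethylase activity, with IC50 determined from concentration–response curves. Ketoconazole (CYP3A inhibitor) served as reference.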

Monocyte [12] = assay: Cytotoxicity against PDAC patient derived monocytes assessed as reduction in cell viability at 30 uM measured after 24 hrs by Annexin-V APC/7-AAD staining based flow cytometric analysis; conditions: human
Method in brief: (§4)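 Monocytes from healthy donors (n=3) and from PDAC patients (n=3) were treated for 24 h, with DMSO as control. Viability was normalized to untreated cells. Healthy-donor cells received a range of concentrations; PDAC cells received 30 µM.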

Monocyte [13] = assay: Cytotoxicity against human monocytes assessed as reduction in cell viability at 30 uM measured after 24 hrs by Annexin-V APC/7-AAD staining based flow cytometric analysis; method in brief: as §4
[14] = molecular target: T1, Indoleamine 2,3-dioxygenase 1; assay: Inhibition of IDO1 in PDAC patient derived suppressive monocytes co-cultured with human PBMC assessed as reduction in anti-CD3/anti-CD28-stimulated CD3+T cell proliferation at 30 uM preincubated for 4 days followed by co-culturing of monocytes and measured after 24 hrs by flow cytometric analysis
Target sequence in this assay (P14902 whole entry, looked up): as the sequence (P14902 whole entry) above

Mus musculus [15] = assay: In vivo inhibition of IDO1 in BALB/c mouse assessed as reduction in L-kyn level at 10 mg/kg, iv measured up to 8 hrs by LC-HRMS analysis
[16] = Drug metabolism in CD-1 mouse liver microsomes assessed as oxidative N-dealkylation at 50 uM measured after 1 hr by LC-HRMS analysis; format: ADME, Microsome
Mus musculus [17] = organism: Mus musculus; assay: Selectivity ratio of IC50 for inhibition of mouse TDO transfected in P815 cells to IC50 for inhibition of mouse IDO1 transfected in P815 cells; format: cell-based; method in brief: as §2
[18] = molecular target: T1, Indoleamine 2,3-dioxygenase 1; assay: Inhibition of IDO1 in IFNgamma-stimulated human A375 cells assessed as reduction in L-Kyn level measured after 48 hrs by HPLC analysis
Target sequence in this assay (P14902 whole entry): as above

[19] = Metabolic stability in CD-1 mouse liver microsomes assessed as parent compound remaining at 50 uM measured after 1 hr in presence of NADPH by UV-LC/MS analysis
[20] = molecular target: T1, Indoleamine 2,3-dioxygenase 1; assay: Inhibition of IDO1 in IFNgamma-stimulated human DAN-G cells assessed as reduction in L-Kyn level measured after 48 hrs by HPLC analysis; format: cell-based
Target sequence in this assay (P14902 whole entry): as above

[21] = Cytotoxicity against human A375 cells assessed as cell viability at 1 uM measured after 48 hrs by MTT assay relative to control; format: cell-based, A-375; conditions: read-out: Activity; method in brief: as §3
Monocyte [22] = assay: Effect on anti-CD3/anti-CD28-stimulated CD3+T cell proliferation in PDAC patient derived non-suppressive monocytes co-cultured with human PBMC at 30 uM preincubated for 4 days followed by co-culturing of monocytes and measured after 24 hrs by flow cytometric analysis; format: cell-based
Method in brief: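 PDAC patient monocytes (suppressive or non-suppressive) were pre-treated with 30 µM compound or DMSO, then co-cultured for 4 days with Cell Trace-labelled activated CD3+ T cells. T-cell proliferation was read from proliferation peaks and normalized to activated T cells cultured without myeloid cells. Data are mean ± SEM; Mann-Whitney test.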

Sequence of Tryptophan 2,3-dioxygenase (P48776 whole entry): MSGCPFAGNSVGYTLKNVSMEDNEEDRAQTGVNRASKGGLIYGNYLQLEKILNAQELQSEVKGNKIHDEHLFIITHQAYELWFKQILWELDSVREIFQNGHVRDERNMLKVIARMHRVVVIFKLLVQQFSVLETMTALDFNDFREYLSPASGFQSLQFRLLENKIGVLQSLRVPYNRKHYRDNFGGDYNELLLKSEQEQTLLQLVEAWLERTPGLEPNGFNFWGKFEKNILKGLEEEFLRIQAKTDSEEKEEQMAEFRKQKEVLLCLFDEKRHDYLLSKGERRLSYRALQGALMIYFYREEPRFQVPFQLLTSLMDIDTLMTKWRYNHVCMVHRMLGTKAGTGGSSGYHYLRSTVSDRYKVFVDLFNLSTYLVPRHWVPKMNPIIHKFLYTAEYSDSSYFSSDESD
Sequence of Indoleamine 2,3-dioxygenase 1 (Mus musculus, UniProt P28776) (P28776 whole entry): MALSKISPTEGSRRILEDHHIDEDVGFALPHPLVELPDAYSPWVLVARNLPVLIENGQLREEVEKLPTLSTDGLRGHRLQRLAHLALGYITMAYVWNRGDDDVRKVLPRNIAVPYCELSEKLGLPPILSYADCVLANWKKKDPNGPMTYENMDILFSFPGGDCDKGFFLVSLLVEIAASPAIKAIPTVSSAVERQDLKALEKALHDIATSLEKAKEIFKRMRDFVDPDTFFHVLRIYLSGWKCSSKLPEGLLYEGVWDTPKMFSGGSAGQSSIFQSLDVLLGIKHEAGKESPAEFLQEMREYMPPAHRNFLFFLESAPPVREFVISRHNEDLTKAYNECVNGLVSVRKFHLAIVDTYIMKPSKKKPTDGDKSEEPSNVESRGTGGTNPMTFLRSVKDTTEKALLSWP

O=C(NCc1cccc(Cn2cnc3ccccc32)c1)c1cc2ccccc2[nH]1
Cmax [1]: 2680 ng/mL | t1/2 [2]: 39 min | Drug metabolism [3]: Metabolite_Detected | remaining at 1 h, 50 µM [4]: 65% | IC50 [5]: 13200 nM | IC50 [6]: 9.3 nM | IC50 [7]: 83 nM | Ratio IC50 [8]: 1.9 | inhibition [9]: 94% | Vd [10]: 6.6 L/kg | inhibition (INH) [11]: Not Active | Activity (Monocyte [12]): Non-Toxic | Activity (Monocyte [13]): Non-Toxic | inhibition [14]: Active | inhibition (Mus musculus [15]): Active | Drug metabolism [16]: Metabolite_Detected | Ratio IC50 (Mus musculus [17]): > 1000 | IC50 [18]: 72 nM | remaining at 1 h, 50 µM [19]: 65% | IC50 [20]: 140 nM | viability at 48 h, 1 µM [21]: 99% | Activity (Monocyte [22]): Non-Toxic
